Experimental data as given in ChEMBL document CHEMBL1770135, “Acylideneoxoindoles: a new class of reversible inhibitors of human transglutaminase 2” (Bioorg Med Chem Lett, 2011).
Activity calls are given as the source filed them. No cut-off for these calls is given here.

Legend:
[1] = molecular target: T1, Protein-glutamine gamma-glutamyltransferase (Homo sapiens, UniProt P21980); assay: Inhibition of human transglutaminase 2 using Cbz-Gln-Gly as a substrate by GDH-coupled assay
T1 sequence (P21980 whole entry): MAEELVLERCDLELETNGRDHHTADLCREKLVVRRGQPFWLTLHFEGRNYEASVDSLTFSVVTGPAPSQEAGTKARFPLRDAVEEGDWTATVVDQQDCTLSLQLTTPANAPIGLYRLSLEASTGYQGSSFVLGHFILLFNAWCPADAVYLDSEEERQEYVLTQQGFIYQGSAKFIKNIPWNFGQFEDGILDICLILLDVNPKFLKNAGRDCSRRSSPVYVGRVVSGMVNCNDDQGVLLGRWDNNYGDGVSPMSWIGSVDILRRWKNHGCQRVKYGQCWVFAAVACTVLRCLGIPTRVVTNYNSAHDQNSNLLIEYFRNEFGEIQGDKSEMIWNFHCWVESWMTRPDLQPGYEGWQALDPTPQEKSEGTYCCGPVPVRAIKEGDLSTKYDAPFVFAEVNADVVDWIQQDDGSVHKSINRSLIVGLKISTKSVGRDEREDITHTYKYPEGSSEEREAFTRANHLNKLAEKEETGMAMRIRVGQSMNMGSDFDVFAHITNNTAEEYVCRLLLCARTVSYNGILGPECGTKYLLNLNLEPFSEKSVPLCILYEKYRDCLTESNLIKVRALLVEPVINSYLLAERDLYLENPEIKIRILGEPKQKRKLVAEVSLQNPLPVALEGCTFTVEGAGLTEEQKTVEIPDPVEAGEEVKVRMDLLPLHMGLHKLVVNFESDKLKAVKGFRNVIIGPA
Outline: (§1)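 Glutamate dehydrogenase-coupled deamidation assay with human TG2 at 0.5 µM and Cbz-Gln-Gly as acyl donor substrate. […] Ki values were derived from kinetic analysis in a mixed inhibition model, with α taken as the Ki'/Ki ratio. Errors were typically under 10%.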

[2] = molecular target: T1, Protein-glutamine gamma-glutamyltransferase; assay: Inhibition of human transglutaminase 2 using ZGBC as a substrate after 30 to 60 mins by fluorometric assay
Outline: (§2)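 Direct fluorometric assay following TG2-catalysed release of 7-hydroxycoumarin from an ester substrate, with human TG2 at 15 nM. […] Ki and α were derived from a mixed inhibition model, with α as the Ki'/Ki ratio.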

[3] = molecular target: T2, Protein-glutamine gamma-glutamyltransferase (Homo sapiens) (UniProt P21980); assay: Partial inhibition of human transglutaminase 2 using ZGBC as a substrate after 30 to 60 mins by fluorometric assay; parameters: concentration or dose not given beside the values; outline: as §2
T2 sequence (whole entry): T1 sequence (P21980 whole entry)

[4] = molecular target: T2, Protein-glutamine gamma-glutamyltransferase (Homo sapiens); assay: Partial inhibition of human transglutaminase 2 using Cbz-Gln-Gly as a substrate by GDH-coupled assay; conditions: concentration not given here; outline: as §1
[5] = molecular target: T2, Protein-glutamine gamma-glutamyltransferase (Homo sapiens); conditions: 2 to 8 uM

SMILES	IC50 [1]	IC50 [2]	Ki [1]	other results
O=C1Nc2ccccc2C1=O [ISATIN]	> 250000 nM	–	–	–
O=C1Nc2c(Cl)cccc2/C1=C\C(=O)c1cccnc1	7300 nM	1600 nM	–	inhibition [3]: 70%
O=C1C(=O)N(CN2C(=O)C(=O)c3ccccc32)c2ccccc21	18000 nM	–	10000 nM	–
CCOC(=O)CN1C(=O)/C(=C/C(=O)c2cccnc2)c2c(Cl)cccc21	1800 nM	2500 nM	–	–
O=C1Nc2ccc(Oc3ccc4c(c3)C(=O)C(=O)N4)cc2C1=O	25000 nM	–	3000 nM	–
CC(=O)/C=C1/C(=O)Nc2cccc(Cl)c21	1500 nM	–	700 nM	–
O=C1Nc2ccc(Br)cc2/C1=C\C(=O)c1cccnc1	4800 nM	560 nM	3000 nM	Ki [2]: 680 nM
O=C1Nc2ccccc2/C1=C1\C(=O)Nc2ccccc21 [ISOINDIGO]	8000 nM	–	41000 nM	–
Cc1cc(CN2C(=O)C(=O)c3ccccc32)c(C)cc1CN1C(=O)C(=O)c2ccccc21	> 250000 nM	–	–	–
O=C1Nc2ccccc2/C1=C\C(=O)c1cccnc1	22000 nM	8500 nM	12000 nM	–
O=C1Nc2c(Br)cccc2/C1=C\C(=O)c1cccnc1	2900 nM	3200 nM	–	–
CC(=O)/C=C1/C(=O)Nc2c(Cl)cccc21	4700 nM	3900 nM	–	–
CN(C)C(=O)CN1C(=O)/C(=C/C(=O)c2cccnc2)c2c(Cl)cccc21	5500 nM	9200 nM	–	–
CC(=O)/C=C1/C(=O)Nc2cc(OC(F)(F)F)ccc21	3600 nM	2600 nM	–	–
O=C1Nc2cccc(Cl)c2/C1=C\C(=O)c1cncc(Br)c1	1400 nM	970 nM	–	–
O=C(/C=C1/C(=O)N(CCc2ccccc2)c2cccc(Cl)c21)c1cccnc1	1500 nM	2900 nM	–	–
O=C(/C=C1/C(=O)N(Cc2ccccc2)c2cccc(Cl)c21)c1cccnc1	1500 nM	360 nM	410 nM	Ki [2]: 1000 nM

SMILES	IC50 [1]	IC50 [2]	Ki [1]	other results
CC(=O)/C=C1/C(=O)Nc2ccccc21	11000 nM	19000 nM	10000 nM	–
CC(=O)/C=C1/C(=O)Nc2ccc(Cl)cc21	4300 nM	3700 nM	900 nM	–
O=C1Nc2cc(Br)ccc2/C1=C\C(=O)c1cccnc1	1500 nM	360 nM	–	inhibition [4]: 35%; inhibition [3]: 65%
O=C1Nc2ccc(Cl)cc2/C1=C\C(=O)c1cccnc1	6000 nM	1200 nM	–	–
CC(C)N1C(=O)/C(=C/C(=O)c2cccnc2)c2c(Cl)cccc21	1400 nM	1500 nM	–	–
Cc1ccc2c(c1)/C(=C\C(=O)c1cccnc1)C(=O)N2	6300 nM	4500 nM	–	–
O=C1Nc2ccc([N+](=O)[O-])cc2/C1=C\C(=O)c1cccnc1	7900 nM	1700 nM	–	–
CN1C(=O)/C(=C/C(=O)c2cccnc2)c2c(Cl)cccc21	4000 nM	11000 nM	4000 nM	–
Cc1cc(C)c(CN2C(=O)C(=O)c3ccccc32)cc1CN1C(=O)C(=O)c2ccccc21	40000 nM	–	11000 nM	–
O=C1Nc2ccccc2/C1=C1/Nc2ccccc2C1=O [INDIRUBIN]	> 100000 nM	–	–	–
CC(=O)/C=C1/C(=O)Nc2cc(F)ccc21	11000 nM	20000 nM	5400 nM	–
COc1ccncc1C(=O)/C=C1/C(=O)Nc2cccc(Cl)c21	1400 nM	950 nM	–	inhibition [3]: 50%
O=C1Nc2cc(Cl)ccc2/C1=C\C(=O)c1cccnc1	2100 nM	20000 nM	5300 nM	inhibition [5]: Active; inhibition [4]: 70%
O=C(/C=C1/C(=O)N(CC2CCCCC2)c2cccc(Cl)c21)c1cccnc1	2100 nM	6700 nM	–	–
O=C1Nc2cccc(Cl)c2/C1=C\C(=O)c1ccccc1	2800 nM	20000 nM	3300 nM	–
O=C1Nc2ccc(Cc3ccc4c(c3)C(=O)C(=O)N4)cc2C1=O	30000 nM	–	15000 nM	–

Continued, in another order:

IC50 [1]	IC50 [2]	Ki [1]	SMILES	other results
1100 nM	5600 nM	–	COC(=O)c1cccc(CN2C(=O)/C(=C/C(=O)c3cccnc3)c3c(Cl)cccc32)c1	–
1200 nM	1000 nM	–	O=C1Nc2cccc(Cl)c2/C1=C\C(=O)c1ccncc1	–
1000 nM	1100 nM	–	COc1cccc(C(=O)/C=C2/C(=O)Nc3cccc(Cl)c32)c1	–
1300 nM	1000 nM	–	O=C(/C=C1/C(=O)N(CCCc2ccccc2)c2cccc(Cl)c21)c1cccnc1	–
1000 nM	4100 nM	–	CC(C)CN1C(=O)/C(=C/C(=O)c2cccnc2)c2c(Cl)cccc21	–
800 nM	570 nM	–	O=C(/C=C1/C(=O)N(c2ccccc2)c2cccc(Cl)c21)c1cccnc1	–
900 nM	740 nM	–	COc1ccccc1C(=O)/C=C1/C(=O)Nc2cccc(Cl)c21	–
700 nM	2800 nM	–	O=C1Nc2cccc(Cl)c2/C1=C\C(=O)c1cccc(Cl)c1	–
1400 nM	1800 nM	–	Nc1cccc(C(=O)/C=C2/C(=O)Nc3cccc(Cl)c32)c1	–
1200 nM	660 nM	–	COC(=O)c1ccc(CN2C(=O)/C(=C/C(=O)c3cccnc3)c3c(Cl)cccc32)cc1	–
1100 nM	890 nM	–	O=C1Nc2cccc(Cl)c2/C1=C\C(=O)c1ccccn1	–
900 nM	1000 nM	400 nM	O=C1Nc2cccc(Br)c2/C1=C\C(=O)c1cccnc1	Ki [2]: 250 nM
900 nM	1700 nM	1300 nM	O=C1Nc2cccc(Cl)c2/C1=C\C(=O)c1cccnc1	–
1100 nM	3000 nM	–	Nc1ccc(C(=O)/C=C2/C(=O)Nc3cccc(Cl)c32)cc1	inhibition [3]: 65%
800 nM	90 nM	–	O=C1Nc2cccc(Cl)c2/C1=C\C(=O)c1ccc(Cl)cc1	inhibition [3]: 60%
1100 nM	1300 nM	–	COc1ccc(C(=O)/C=C2/C(=O)Nc3cccc(Cl)c32)cc1	–
